Active and inactive are the calls of the source. The rule behind the calls is not given here.
What was measured:
[1] = test system: Plasmodium falciparum; experiment: Antimalarial activity against Plasmodium falciparum 3D7 after 72 hrs by DAPI staining-based confocal imaging analysis; assay type: functional, organism-based; details: 3D7, 72 h
In short: (§1)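 Exposed to a 16-point dose series (40 μM to 0.4 nM final, 0.4% DMSO) for 72 h at 37 °C in 90% N2/5% CO2/5% O2. DAPI-stained and imaged confocally. Two biological replicates, each with two technical repeats.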

[2] = Growth inhibition of HEK293 cells at 40 uM after 72 hrs by resazurin dye based assay relative to control; assay type: cell-based; details: human, read-out: GI
In short: (§2)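 HEK293 cells kept in DMEM with 10% FBS. Exposed to compounds for 72 h at 37 °C, 5% CO2, using the same dilution scheme as the parasite assay (top 40 μM). Medium then replaced with 44 μM resazurin, and fluorescence (530/595 nm) read after 5–6 h.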

[3] = Selectivity ratio of Ki for Plasmodium falciparum C-terminal His6-tagged M1 aminopeptidase (195 to 1085 residues) expressed in Escherichia coli BL21(DE3) to Ki for Plasmodium vivax C-terminal His6-tagged M1 aminopeptidase (195 to 1097 residues) expressed in Escherichia coli BL21(DE3)
[4] = test system: Plasmodium falciparum; experiment: Antimalarial activity against Plasmodium falciparum Dd2 after 72 hrs by DAPI staining-based confocal imaging analysis; assay type: functional, organism-based; details: Plasmodium falciparum, Dd2, 72 h; read-out: IC50; in short: as §1
[5] = test system: Plasmodium falciparum; experiment: (§3) Reversible inhibition of Plasmodium falciparum C-terminal His6-tagged M17 aminopeptidase (85 to 605 residues) expressed in Escherichia coli BL21(DE3) assessed as enzyme activity recovery at 150 uM preincubated followed by compound washout for 5 hrs and subsequent L-leucine-7-amido-4-methylcoumarin substrate addition by fluorescence assay
In short: (§4)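 Pf-M17 (20 μM) was incubated overnight at 4 °C with 150 μM compound, 150 μM bestatin, 2 mM EDTA, or buffer (50 mM HEPES pH 8, 300 mM NaCl). It was then washed by repeated 10-fold concentration/dilution for up to 7 h, incubated 10 min in 1 mM MnCl2, 100 mM Tris pH 8.0, given 25 μM Leu-AMC (final), and fluorescence followed for 30 min.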

[6] = Growth inhibition of HEK293 cells at 10 uM after 72 hrs by resazurin dye based assay relative to control; assay type: cell-based; details: human, read-out: GI; in short: as §2
[7] = Inhibition of Plasmodium vivax C-terminal His6-tagged M17 aminopeptidase (203 to 621 residues) expressed in Escherichia coli BL21(DE3) preincubated for 20 mins followed by L-leucine-7-amido-4-methylcoumarin addition by Morrison equation analysis
In short: (§5)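 Recombinant enzymes (Ni-NTA then size exclusion) were preincubated 20 min with inhibitor in 100 mM Tris-HCl pH 8.0, with 2 mM CoCl2 for Pf-M17 and 1 mM for Pv-M17. Leu-AMC substrate: 20 μM (Pf-M1), 40 μM (Pv-M1), 10 μM (both M17). Read at 37 °C, 355/460 nm, to steady-state velocity. Ki from a Morrison tight-binding fit; biological triplicate from three protein preparations.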

[8] = Selectivity index, ratio of CC50 for HEK293 cells to IC50 for Plasmodium falciparum 3D7; assay type: toxicity; details: human, read-out: Ratio CC50/IC50
[9] = Inhibition of Plasmodium vivax C-terminal His6-tagged M1 aminopeptidase (195 to 1097 residues) expressed in Escherichia coli BL21(DE3) preincubated for 20 mins followed by L-leucine-7-amido-4-methylcoumarin addition by Morrison equation analysis; in short: as §5
[10] = test system: Plasmodium falciparum; experiment: as §3, with “for 7” for “for 5”, “assay relative to control” for “assay”; design: scale not given: the % may be the effect or the level left; in short: as §4
[11] = Inhibition of Plasmodium falciparum C-terminal His6-tagged M1 aminopeptidase (195 to 1085 residues) expressed in Escherichia coli BL21(DE3) preincubated for 20 mins followed by L-leucine-7-amido-4-methylcoumarin addition by Morrison equation analysis; in short: as §5
[12] = Inhibition of Plasmodium falciparum C-terminal His6-tagged M17 aminopeptidase (85 to 605 residues) expressed in Escherichia coli BL21(DE3) preincubated for 20 mins followed by L-leucine-7-amido-4-methylcoumarin addition by Morrison equation analysis; in short: as §5
[13] = biological target: T1, Matrilysin (Homo sapiens) (UniProt P09237); experiment: Inhibition of MMP7 (unknown origin) preincubated for 1 hr followed by (QF)-24 substrate addition measured at 1 min time interval for 1 hr by fluorescence assay
T1 sequence (whole entry): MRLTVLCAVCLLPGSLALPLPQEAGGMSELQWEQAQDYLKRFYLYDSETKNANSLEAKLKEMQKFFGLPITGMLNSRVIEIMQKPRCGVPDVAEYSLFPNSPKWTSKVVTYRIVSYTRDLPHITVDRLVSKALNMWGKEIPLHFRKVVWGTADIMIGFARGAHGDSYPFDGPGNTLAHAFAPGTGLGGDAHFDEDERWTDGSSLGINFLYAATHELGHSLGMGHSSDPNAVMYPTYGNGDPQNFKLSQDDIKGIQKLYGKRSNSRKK
In short: (§6)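 MMPs were activated with 1 mM 4-aminophenylmercuric acetate (50 mM HEPES, 150 mM NaCl, 5 mM CaCl2, pH 7.0, 1 h, rt). 1 μM QF24 was added at 37 °C and read at 320/405 nm every minute for 1 h. IC50 from a four-parameter Hill fit; three independent experiments.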

[14] = biological target: Aminopeptidase N (Homo sapiens, UniProt P15144); experiment: Inhibition of human APN expressed in HEK293 cells preincubated for 10 mins followed by L-leucine-7-amido-4-methylcoumarin addition by fluorescence assay
Aminopeptidase N, sequence (P15144 whole entry): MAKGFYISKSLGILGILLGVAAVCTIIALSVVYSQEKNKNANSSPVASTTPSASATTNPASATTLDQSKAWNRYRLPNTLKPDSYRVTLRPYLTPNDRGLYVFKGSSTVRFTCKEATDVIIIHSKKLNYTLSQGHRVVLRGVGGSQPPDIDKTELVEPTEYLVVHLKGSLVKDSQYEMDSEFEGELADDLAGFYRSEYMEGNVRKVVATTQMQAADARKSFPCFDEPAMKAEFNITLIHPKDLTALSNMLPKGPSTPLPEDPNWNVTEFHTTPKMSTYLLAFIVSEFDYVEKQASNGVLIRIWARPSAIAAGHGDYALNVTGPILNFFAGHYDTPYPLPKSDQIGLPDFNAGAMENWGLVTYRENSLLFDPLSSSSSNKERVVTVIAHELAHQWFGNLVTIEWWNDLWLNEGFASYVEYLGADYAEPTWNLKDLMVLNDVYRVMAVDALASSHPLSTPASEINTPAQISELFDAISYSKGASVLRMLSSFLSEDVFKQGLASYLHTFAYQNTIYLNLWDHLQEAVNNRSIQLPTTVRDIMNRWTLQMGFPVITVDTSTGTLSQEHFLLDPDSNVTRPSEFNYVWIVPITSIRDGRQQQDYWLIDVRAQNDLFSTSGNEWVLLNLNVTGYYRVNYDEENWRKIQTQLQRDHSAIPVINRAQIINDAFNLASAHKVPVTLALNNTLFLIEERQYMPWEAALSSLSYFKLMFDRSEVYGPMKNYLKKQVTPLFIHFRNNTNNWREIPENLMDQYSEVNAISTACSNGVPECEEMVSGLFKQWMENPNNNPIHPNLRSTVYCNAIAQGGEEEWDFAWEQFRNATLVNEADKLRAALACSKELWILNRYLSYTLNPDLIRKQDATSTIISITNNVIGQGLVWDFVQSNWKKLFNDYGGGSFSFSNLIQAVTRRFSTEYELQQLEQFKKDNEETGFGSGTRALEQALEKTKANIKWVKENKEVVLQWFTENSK

[15] = biological target: 72 kDa type IV collagenase (Homo sapiens, UniProt P08253); experiment: Inhibition of MMP2 (unknown origin) preincubated for 1 hr followed by (QF)-24 substrate addition measured at 1 min time interval for 1 hr by fluorescence assay
72 kDa type IV collagenase, sequence (P08253 whole entry): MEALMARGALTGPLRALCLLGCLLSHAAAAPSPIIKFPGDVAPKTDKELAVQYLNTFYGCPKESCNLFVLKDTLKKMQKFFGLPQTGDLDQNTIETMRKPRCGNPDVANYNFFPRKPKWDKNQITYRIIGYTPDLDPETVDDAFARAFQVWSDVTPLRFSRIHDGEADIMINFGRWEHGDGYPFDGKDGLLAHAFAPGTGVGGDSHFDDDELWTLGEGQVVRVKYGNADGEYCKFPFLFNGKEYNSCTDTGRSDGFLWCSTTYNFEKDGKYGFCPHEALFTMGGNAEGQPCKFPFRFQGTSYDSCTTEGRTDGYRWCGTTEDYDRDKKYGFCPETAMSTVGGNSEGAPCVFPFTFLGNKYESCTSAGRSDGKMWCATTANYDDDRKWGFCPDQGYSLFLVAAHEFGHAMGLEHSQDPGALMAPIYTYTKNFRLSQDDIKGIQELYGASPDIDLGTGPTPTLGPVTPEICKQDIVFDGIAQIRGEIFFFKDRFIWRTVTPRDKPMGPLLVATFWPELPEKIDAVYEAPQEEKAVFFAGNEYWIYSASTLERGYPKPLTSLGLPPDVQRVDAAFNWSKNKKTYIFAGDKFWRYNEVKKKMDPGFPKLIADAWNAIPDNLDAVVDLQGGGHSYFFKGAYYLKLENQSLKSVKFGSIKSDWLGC

[16] = test system: Insulin-regulated aminopeptidase (Homo sapiens); experiment: Inhibition of human IRAP at <200 uM preincubated for 10 mins followed by L-leucine-7-amido-4-methylcoumarin addition by fluorescence assay
[17] = Cytotoxicity against HEK293 cells after 72 hrs by resazurin dye based assay; assay type: cell-based; details: human; in short: as §2
[18] = biological target: Matrix metalloproteinase-9 (Homo sapiens, UniProt P14780); experiment: Inhibition of MMP9 (unknown origin) preincubated for 1 hr followed by (QF)-24 substrate addition measured at 1 min time interval for 1 hr by fluorescence assay
Matrix metalloproteinase-9, sequence (P14780 whole entry): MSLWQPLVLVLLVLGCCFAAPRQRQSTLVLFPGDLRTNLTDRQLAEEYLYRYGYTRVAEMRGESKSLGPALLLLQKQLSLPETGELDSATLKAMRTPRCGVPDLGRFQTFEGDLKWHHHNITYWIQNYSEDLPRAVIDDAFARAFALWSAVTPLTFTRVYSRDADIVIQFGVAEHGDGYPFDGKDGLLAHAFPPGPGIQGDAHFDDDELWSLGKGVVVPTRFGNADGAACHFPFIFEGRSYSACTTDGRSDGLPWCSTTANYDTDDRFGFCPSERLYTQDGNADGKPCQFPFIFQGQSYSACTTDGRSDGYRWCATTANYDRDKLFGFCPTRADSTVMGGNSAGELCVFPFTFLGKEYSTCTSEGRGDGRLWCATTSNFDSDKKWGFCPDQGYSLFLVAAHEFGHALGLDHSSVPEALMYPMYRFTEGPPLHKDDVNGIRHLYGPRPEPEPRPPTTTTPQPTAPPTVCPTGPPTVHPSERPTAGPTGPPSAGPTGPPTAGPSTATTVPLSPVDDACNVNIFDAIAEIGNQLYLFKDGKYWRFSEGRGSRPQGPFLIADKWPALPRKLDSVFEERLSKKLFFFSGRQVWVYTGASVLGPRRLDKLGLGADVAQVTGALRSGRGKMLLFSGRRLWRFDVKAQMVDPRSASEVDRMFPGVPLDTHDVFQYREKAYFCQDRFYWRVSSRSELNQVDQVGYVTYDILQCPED

[19] = biological target: Neutrophil collagenase (Homo sapiens) (UniProt P22894); experiment: Inhibition of MMP8 (unknown origin) preincubated for 1 hr followed by (QF)-24 substrate addition measured at 1 min time interval for 1 hr by fluorescence assay; in short: as §6
Neutrophil collagenase (Homo sapiens), sequence (P22894 101-467 limits assumed): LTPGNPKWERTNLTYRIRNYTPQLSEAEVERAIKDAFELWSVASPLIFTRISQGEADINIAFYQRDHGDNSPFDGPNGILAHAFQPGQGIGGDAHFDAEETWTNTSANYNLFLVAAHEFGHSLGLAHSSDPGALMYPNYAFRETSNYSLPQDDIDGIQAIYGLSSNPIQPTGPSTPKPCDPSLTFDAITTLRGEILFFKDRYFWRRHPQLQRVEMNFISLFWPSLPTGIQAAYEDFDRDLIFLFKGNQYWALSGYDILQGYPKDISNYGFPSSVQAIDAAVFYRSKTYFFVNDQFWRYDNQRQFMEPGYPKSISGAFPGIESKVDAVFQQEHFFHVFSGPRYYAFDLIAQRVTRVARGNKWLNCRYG

IC50 [1] [µM] | Ratio Ki [3] | IC50 [4] [µM] | inhibition [5] | Activity [10] [%] | inhibition [13] | Ki [14] [µM] | IC50 [15] [µM] | inhibition [16] | IC50 [18] [µM] | inhibition [19] | SMILES | inhibition at 72 h, 40 µM [2] [%] | inhibition at 72 h, 10 µM [6] [%] | Ki [7] [µM] | selectivity ratio [8] | Ki [9] [µM] | Ki [11] [µM] | Ki [12] [µM] | CC50 at 72 h [17] [µM]
0.357 | 1.1 | 0.313 | Active | 20 | – | – | – | – | – | – | O=C(NO)C(NC(=O)C12CC3CC(CC(C3)C1)C2)c1ccc(-c2cc(F)c(F)c(F)c2)cc1 (centres undefined) | 42.9 | 2.1 | 0.0186 | ≥ 56 | 0.122 | 0.137 | 0.0289 | –
0.0146 | 42.1 | 0.0138 | – | – | Active | 0.3 | 17 | inactive | > 1000 | Active | CC(C)(C)CC(=O)NC(C(=O)NO)c1ccc(-c2cc(F)c(F)c(F)c2)cc1 (centres undefined) | 98.4 | 4.8 | 0.0036 | ≥ 1370 | 0.00639 | 0.269 | 0.101 | ≥ 20

From ChEMBL document CHEMBL4371057, “Hydroxamic Acid Inhibitors Provide Cross-Species Inhibition of Plasmodium M1 and M17 Aminopeptidases” (J Med Chem, 2019)
